Common to all, as to assay type: functional
The test system of test [1] is Escherichia coli. Put plainly: Antimicrobial activity against Escherichia coli DH5[alpha] transformed with pAC-ges1 plasmid encoding Beta-lactamase GES-7 K104, G170 mutant in presence of clavulanic acid at compound/inhibitor ratio of 2:1 by Etest method. A digest of the protocol:
(§1)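 E. coli DH5α host, either untransformed or carrying pACYC184-based clones of the GES variant genes. MICs of penicillin–clavulanate combinations were read by Etest following the manufacturer's recommendations, with penicillin and inhibitor at a 2:1 ratio.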

Test [2] has as its system Escherichia coli. Nature of the test: Antimicrobial activity against Escherichia coli DH5[alpha] transformed with pAC-ges1 plasmid encoding Beta-lactamase GES-13 K104, N170 mutant in presence of clavulanic acid at compound/inhibitor ratio of 2:1 by Etest method. A digest of the protocol:
as §1

Test [3] has as its system Escherichia coli. Nature of the test: Antimicrobial activity against Escherichia coli DH5[alpha] transformed with pAC-ges1 plasmid encoding Beta-lactamase GES-1 E104, G170 mutant in presence of clavulanic acid at compound/inhibitor ratio of 2:1 by Etest method. A digest of the protocol: as §1
The test system of test [4] is Escherichia coli. Nature of the test: Antimicrobial activity against Escherichia coli DH5[alpha] transformed with pAC-ges1 plasmid encoding Beta-lactamase GES-5 E104, S170 mutant in presence of clavulanic acid at compound/inhibitor ratio of 2:1. A digest of the protocol:
as §1

Test [5] has as its system Escherichia coli. Put plainly: Antimicrobial activity against Escherichia coli DH5[alpha] in presence of clavulanic acid at compound/inhibitor ratio of 2:1 by Etest method. An outline of the steps: as §1
In test [6] the test system is Escherichia coli. Nature of the test: Antimicrobial activity against Escherichia coli DH5[alpha] transformed with pAC-ges1 plasmid encoding Beta-lactamase GES-6 K104, S170 mutant in presence of clavulanic acid at compound/inhibitor ratio of 2:1 by Etest method. An outline of the steps: as §1
In test [7] the test system is Escherichia coli. Put plainly: Antimicrobial activity against Escherichia coli DH5[alpha] transformed with pAC-ges1 plasmid encoding Beta-lactamase GES-2 E104, N170 mutant in presence of clavulanic acid at compound/inhibitor ratio of 2:1 by Etest method. A digest of the protocol: as §1
The test system of test [8] is Escherichia coli. Nature of the test: Antimicrobial activity against Escherichia coli DH5[alpha] in presence of at 4 ug/ml Tazobactam by Etest method. A digest of the protocol: (§2)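 E. coli DH5α host, either untransformed or carrying pACYC184-based clones of the GES variant genes; the source gene came from integron plasmid pBC-ges1. MICs were read by Etest following the manufacturer's recommendations, with the inhibitor held at a fixed 4 μg/ml.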

The subject of test [9] is Escherichia coli. Nature of the test: Antimicrobial activity against Escherichia coli DH5[alpha] transformed with pAC-ges1 plasmid encoding Beta-lactamase GES-2 E104, N170 mutant by Etest method.
Test [10] deals with Escherichia coli. Nature of the test: Antimicrobial activity against Escherichia coli DH5[alpha] transformed with pAC-ges1 plasmid encoding Beta-lactamase GES-2 E104, N170 mutant in presence of at 4 ug/ml Tazobactam by Etest method. An outline of the steps: as §2
Test [11] deals with Escherichia coli. Nature of the test: Antimicrobial activity against Escherichia coli DH5[alpha] transformed with pAC-ges1 plasmid encoding Beta-lactamase GES-5 E104, S170 mutant by Etest method.
Test [12] relates to Escherichia coli. Nature of the test: Antimicrobial activity against Escherichia coli DH5[alpha] transformed with pAC-ges1 plasmid encoding Beta-lactamase GES-13 K104, N170 mutant by Etest method.
Test [13] relates to Escherichia coli. Put plainly: Antimicrobial activity against Escherichia coli DH5[alpha] transformed with pAC-ges1 plasmid encoding Beta-lactamase GES-6 K104, S170 mutant by Etest method.
In test [14] the test system is Escherichia coli. Nature of the test: Antimicrobial activity against Escherichia coli DH5[alpha] transformed with pAC-ges1 plasmid encoding Beta-lactamase GES-6 K104, S170 mutant in presence of at 4 ug/ml Tazobactam by Etest method. A digest of the protocol:
as §2

The subject of test [15] is Escherichia coli. Nature of the test: Antimicrobial activity against Escherichia coli DH5[alpha] by Etest method.
Test [16] deals with Escherichia coli. Put plainly: Antimicrobial activity against Escherichia coli DH5[alpha] transformed with pAC-ges1 plasmid encoding Beta-lactamase GES-5 E104, S170 mutant in presence of at 4 ug/ml Tazobactam by Etest method. A digest of the protocol: as §2
The subject of test [17] is Escherichia coli. Put plainly: Antimicrobial activity against Escherichia coli DH5[alpha] transformed with pAC-ges1 plasmid encoding Beta-lactamase GES-1 E104, G170 mutant by Etest method.
Test [18] has as its system Escherichia coli. Put plainly: Antimicrobial activity against Escherichia coli DH5[alpha] transformed with pAC-ges1 plasmid encoding Beta-lactamase GES-7 K104, G170 mutant in presence of at 4 ug/ml Tazobactam by Etest method. An outline of the steps: as §2
Test [19] deals with Escherichia coli. Nature of the test: Antimicrobial activity against Escherichia coli DH5[alpha] transformed with pAC-ges1 plasmid encoding Beta-lactamase GES-1 E104, G170 mutant in presence of at 4 ug/ml Tazobactam by Etest method. An outline of the steps: as §2
Test [20] has as its system Escherichia coli. Nature of the test: Antimicrobial activity against Escherichia coli DH5[alpha] transformed with pAC-ges1 plasmid encoding Beta-lactamase GES-13 K104, N170 mutant in presence of at 4 ug/ml Tazobactam by Etest method. An outline of the steps: as §2
Test [21] relates to Escherichia coli. Nature of the test: Antimicrobial activity against Escherichia coli DH5[alpha] transformed with pAC-ges1 plasmid encoding Beta-lactamase GES-7 K104, G170 mutant by Etest method.
In test [22] the test system is Escherichia coli. Nature of the test: Antimicrobial activity against Escherichia coli DH5[alpha] transformed with pAC-ges1 plasmid encoding Beta-lactamase GES-5 E104, S170 mutant in presence of at 2 ug/ml clavulanic acid by Etest method.
The subject of test [23] is Escherichia coli. Put plainly: Antimicrobial activity against Escherichia coli DH5[alpha] in presence of at 2 ug/ml clavulanic acid by Etest method.
Test [24] concerns Escherichia coli. Put plainly: Antimicrobial activity against Escherichia coli DH5[alpha] transformed with pAC-ges1 plasmid encoding Beta-lactamase GES-2 E104, N170 mutant in presence of at 2 ug/ml clavulanic acid by Etest method. An outline of the steps:
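MIC read by Etest per the manufacturer's instructions. Host was E. coli DH5α carrying the bla_GES gene cloned into the chloramphenicol- and tetracycline-resistant vector pACYC184, with the high-copy plasmid pBC-ges1 as the gene source. The inhibitor was held at a fixed 2 μg/ml.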

The test system of test [25] is Escherichia coli. Put plainly: Antimicrobial activity against Escherichia coli DH5[alpha] transformed with pAC-ges1 plasmid encoding Beta-lactamase GES-6 K104, S170 mutant in presence of at 2 ug/ml clavulanic acid by Etest method.
Test [26] concerns Escherichia coli. Nature of the test: Antimicrobial activity against Escherichia coli DH5[alpha] transformed with pAC-ges1 plasmid encoding Beta-lactamase GES-7 K104, G170 mutant in presence of at 2 ug/ml clavulanic acid by Etest method.
In test [27] the test system is Escherichia coli. Put plainly: Antimicrobial activity against Escherichia coli DH5[alpha] transformed with pAC-ges1 plasmid encoding Beta-lactamase GES-1 E104, G170 mutant in presence of at 2 ug/ml clavulanic acid by Etest method.
For test [28], the system named is Escherichia coli. Nature of the test: Antimicrobial activity against Escherichia coli DH5[alpha] transformed with pAC-ges1 plasmid encoding Beta-lactamase GES-13 K104, N170 mutant in presence of at 2 ug/ml clavulanic acid by Etest method.

Values after ≈ are worked out from the molar mass of the structure shown.

For `CC1(C)S[C@@H]2[C@H](NC(=O)[C@H](N)c3ccc(O)cc3)C(=O)N2[C@H]1C(=O)O` [AMOXICILLIN], the minimum inhibitory concentration (MIC) with Escherichia coli [1] came to 32 µg/mL; in the test on Escherichia coli [2], 3 µg/mL; in the test on Escherichia coli [3] it was 8 µg/mL; in the test with Escherichia coli [4] it was 16 µg/mL; in the test on Escherichia coli [5], 2 µg/mL; with Escherichia coli [6], 32 µg/mL. In addition, the MIC in the test with Escherichia coli [7] worked out at 3 µg/mL.
On to `CCN1CCN(C(=O)N[C@@H](C(=O)N[C@@H]2C(=O)N3[C@@H]2SC(C)(C)[C@@H]3C(=O)O)c2ccccc2)C(=O)C1=O` [PIPERACILLIN], for which the MIC in the test on Escherichia coli [8] is 1 µg/mL; against Escherichia coli [9] it was 4 µg/mL (≈ 7.73 µM); in the test on Escherichia coli [10] it was 1 µg/mL; with Escherichia coli [11], 8 µg/mL (≈ 15.5 µM); against Escherichia coli [12] it was 8 µg/mL (≈ 15.5 µM); in the test on Escherichia coli [13] it was 12 µg/mL (≈ 23.2 µM). The MIC in the test with Escherichia coli [14] is 2 µg/mL; against Escherichia coli [15], 4 µg/mL (≈ 7.73 µM); with Escherichia coli [16] it was 2 µg/mL; with Escherichia coli [17], 8 µg/mL (≈ 15.5 µM); in the test on Escherichia coli [18], 1 µg/mL; with Escherichia coli [19] it was 1 µg/mL. Besides, the figures for the minimum inhibitory concentration (MIC) with Escherichia coli [20] and against Escherichia coli [21] were 1 µg/mL and 12 µg/mL (≈ 23.2 µM), respectively.
On to `CC1(C)S[C@@H]2[C@H](NC(=O)[C@H](C(=O)O)c3ccsc3)C(=O)N2[C@H]1C(=O)O` [TICARCILLIN], for which the minimum inhibitory concentration (MIC) against Escherichia coli [9] is more than 256 µg/mL; with Escherichia coli [22], 16 µg/mL; with Escherichia coli [11], more than 256 µg/mL; in the test on Escherichia coli [12] it was more than 256 µg/mL; in the test on Escherichia coli [13] it was more than 256 µg/mL; with Escherichia coli [23], 4 µg/mL. In addition, the MIC with Escherichia coli [24] was 1.5 µg/mL; with Escherichia coli [25], more than 256 µg/mL; in the test on Escherichia coli [26], more than 256 µg/mL; against Escherichia coli [15] it was 4 µg/mL (≈ 10.4 µM); with Escherichia coli [27] it was 6 µg/mL; with Escherichia coli [28] it was 8 µg/mL. Besides, the minimum inhibitory concentration (MIC) against Escherichia coli [17] and with Escherichia coli [21] was more than 256 µg/mL each time.

The record behind these values is ChEMBL document CHEMBL1687781, “Comparative biochemical and computational study of the role of naturally occurring mutations at Ambler positions 104 and 170 in GES β-lactamases” (Antimicrob Agents Chemother, 2010).
